The source of these data is ChEMBL document CHEMBL4715843, “NO-releasing STAT3 inhibitors suppress BRAF-mutant melanoma growth” (Eur J Med Chem, 2020).

The term IC50 denotes the point on the concentration scale where inhibition reaches its midpoint.

Each structure is given as a SMILES string. Active and inactive are the calls of the source. The rule behind the calls is not given here.

In test [1] the target is T1, Signal transducer and activator of transcription 3 (Homo sapiens, UniProt P40763). In words: Inhibition of STAT3 phosphorylation at Y705 residue in human SB-590885-resistant 451Lu cells measured after 12 hrs by Western blot analysis. The settings on record: dose 10-25 µM. A digest of the protocol:
(§1)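 451 Lu and MEL 1617 pairs, sensitive and resistant; resistant lines maintained in RPMI with 1 µM PLX4720. Treated with 10 and 25 µM for 12 h versus DMSO. Lysates (60 µg protein, 10% SDS-PAGE) immunoblotted for Ser727- and Tyr705-phospho-STAT3, total STAT3, total PAX3, with actin.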
In general terms: A western blot detects proteins with antibodies after separation by electrophoresis.

The target in test [2] is T1, Signal transducer and activator of transcription 3. The experiment in a line: Inhibition of STAT3 phosphorylation at Y705 residue in human SB-590885-resistant MEL1617 cells at 10 to 25 uM measured after 12 hrs by Western blot analysis. It is filed as cell-based. The settings on record: dose 10-25 µM. A digest of the protocol:
as §1

Test [3] has the same target. The experiment in a line: Inhibition of STAT3 phosphorylation at Y705 residue in human SB-590885-sensitive 451Lu cells measured after 12 hrs by Western blot analysis. Conditions: dose 10-25 µM. In a few lines: as §1
Test [4] in a line: Antiproliferative activity against human SB-590885-sensitive 451Lu cells assessed as reduction in cell viability measured after 48 hrs by MTS assay. It is filed as functional. A digest of the protocol:
(§2)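 Melanoma lines were grown in RPMI-1640 with Glutamax at 37 °C and 5% CO2. The resistant 451 Lu-R and MEL 1617-R sublines were maintained with 1 µM PLX4720. Cells were incubated with vehicle or inhibitor over a dose range, and viability was read by MTS assay in triplicate.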

The target in test [5] is Signal transducer and activator of transcription 5A (Homo sapiens) (UniProt P42229). The experiment in a line: Inhibition of STAT5 phosphorylation at Y694 residues in human A-375 cells at 50 uM after 20 hrs by Western blotting analysis. It is filed as cell-based. A digest of the protocol: (§3)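 A375 cells exposed to a dose range of inhibitor for 20 h (overnight), up to 50 µM; lysates immunoblotted for phospho-STAT1 Y701, phospho-STAT5 Y694 and phospho-STAT6 Y641, with actin and/or vinculin as loading controls.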
Signal transducer and activator of transcription 5A (Homo sapiens), sequence (P42229 whole entry): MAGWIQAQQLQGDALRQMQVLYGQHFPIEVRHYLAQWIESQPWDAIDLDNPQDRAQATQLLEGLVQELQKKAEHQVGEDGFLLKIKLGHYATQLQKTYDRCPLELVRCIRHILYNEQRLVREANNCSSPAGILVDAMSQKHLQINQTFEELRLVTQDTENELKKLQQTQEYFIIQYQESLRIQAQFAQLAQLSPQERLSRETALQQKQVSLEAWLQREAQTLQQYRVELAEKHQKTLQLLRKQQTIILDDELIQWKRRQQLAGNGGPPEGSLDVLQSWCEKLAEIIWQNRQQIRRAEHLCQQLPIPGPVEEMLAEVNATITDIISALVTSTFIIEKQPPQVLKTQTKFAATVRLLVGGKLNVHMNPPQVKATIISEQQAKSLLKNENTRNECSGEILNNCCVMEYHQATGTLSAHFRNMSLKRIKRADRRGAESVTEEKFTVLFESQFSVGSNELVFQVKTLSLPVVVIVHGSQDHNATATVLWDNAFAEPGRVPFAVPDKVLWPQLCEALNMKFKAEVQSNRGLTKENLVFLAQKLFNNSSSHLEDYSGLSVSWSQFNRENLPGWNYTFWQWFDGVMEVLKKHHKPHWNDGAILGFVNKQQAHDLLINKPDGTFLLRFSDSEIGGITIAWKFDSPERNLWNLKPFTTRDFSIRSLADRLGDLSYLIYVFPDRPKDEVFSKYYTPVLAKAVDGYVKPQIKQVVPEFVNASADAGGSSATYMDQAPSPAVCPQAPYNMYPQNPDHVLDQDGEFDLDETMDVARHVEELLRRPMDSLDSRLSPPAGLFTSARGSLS

Test [6] concerns the target T1, Signal transducer and activator of transcription 3. The experiment in a line: Inhibition of STAT3 in human SB-590885-resistant 451Lu cells assessed as reduction in PAX3 expression measured after 12 hrs by Western blot analysis. Conditions: dose 10-25 µM. In a few lines: as §1
For test [7], the target named is Tyrosine-protein kinase JAK2 (Homo sapiens) (UniProt O60674). The experiment in a line: Inhibition of JAK2 phosphorylation in human A-375 cells at 5 to 50 uM after 12 hrs by Western blotting analysis. Type of test: cell-based. Conditions: dose 5-50 µM. A digest of the protocol: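 A375 cells were treated with 0, 5, 10 or 25 µM overnight (methods state 12 h) in RPMI-1640 with Glutamax. Lysates (60 µg protein) were run on 10% SDS-PAGE and immunoblotted for phospho-JAK2 or phospho-ERK1/2, with actin and/or vinculin as loading controls; performed twice.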
Tyrosine-protein kinase JAK2 (Homo sapiens), sequence (O60674 whole entry): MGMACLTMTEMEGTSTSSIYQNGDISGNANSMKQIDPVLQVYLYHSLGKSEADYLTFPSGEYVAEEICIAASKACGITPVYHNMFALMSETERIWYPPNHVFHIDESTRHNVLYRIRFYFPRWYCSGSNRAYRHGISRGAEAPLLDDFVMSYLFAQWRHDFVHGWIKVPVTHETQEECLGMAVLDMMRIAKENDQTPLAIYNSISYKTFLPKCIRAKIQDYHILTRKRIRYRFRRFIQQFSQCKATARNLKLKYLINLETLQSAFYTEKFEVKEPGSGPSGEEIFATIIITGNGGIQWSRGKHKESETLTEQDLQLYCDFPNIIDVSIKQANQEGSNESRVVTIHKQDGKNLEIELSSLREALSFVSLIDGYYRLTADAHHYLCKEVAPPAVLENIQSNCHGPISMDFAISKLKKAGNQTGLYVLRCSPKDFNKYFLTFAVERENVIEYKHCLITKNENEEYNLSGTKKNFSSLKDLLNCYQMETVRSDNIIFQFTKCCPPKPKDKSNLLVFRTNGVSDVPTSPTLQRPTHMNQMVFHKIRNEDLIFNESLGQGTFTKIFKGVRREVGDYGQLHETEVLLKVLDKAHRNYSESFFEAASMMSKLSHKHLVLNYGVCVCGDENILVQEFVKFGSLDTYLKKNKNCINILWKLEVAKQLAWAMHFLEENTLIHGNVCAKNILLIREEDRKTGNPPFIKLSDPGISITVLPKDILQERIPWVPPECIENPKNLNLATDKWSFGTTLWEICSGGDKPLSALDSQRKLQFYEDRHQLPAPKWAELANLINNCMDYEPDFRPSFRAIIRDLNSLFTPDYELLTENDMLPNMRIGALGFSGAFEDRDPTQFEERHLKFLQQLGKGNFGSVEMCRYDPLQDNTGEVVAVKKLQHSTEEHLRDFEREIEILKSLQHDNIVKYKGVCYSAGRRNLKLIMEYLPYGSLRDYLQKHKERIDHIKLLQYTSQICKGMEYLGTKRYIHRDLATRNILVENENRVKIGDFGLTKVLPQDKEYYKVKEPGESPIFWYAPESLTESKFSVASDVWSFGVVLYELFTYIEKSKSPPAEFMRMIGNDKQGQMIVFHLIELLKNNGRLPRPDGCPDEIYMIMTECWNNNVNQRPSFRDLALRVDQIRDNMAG

For test [8], the system named is A-375. The experiment in a line: Cell cycle arrest in human A-375 cells assessed as accumulation at S-phase at 25 uM measured after 24 hrs by […] (reference value: 33.6 to 33.7%). Type of test: functional.
Test [9] has as its target T1, Signal transducer and activator of transcription 3. The experiment in a line: Inhibition of STAT3 in human SB-590885-resistant MEL1617 cells assessed as reduction in STAT3 transcriptional activity measured after 12 hrs by Dual-luciferase reporter gene assay. Type of test: cell-based. A digest of the protocol: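 Cells co-transfected with inducible STAT3-responsive firefly luciferase and constitutive Renilla luciferase constructs (40:1) using Lipofectamine 3000. After 48 h, dose series in DMSO vehicle applied for 12 h, followed by dual-luciferase readout. Firefly signal normalized to Renilla and compared with untreated cells. Run in triplicate; IC50 taken from dose–response curves.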
(In general: A reporter such as luciferase makes a cellular process visible.)

Test [10] shares this target. The experiment in a line: Inhibition of IRDY 700 oligonucleotide binding to STAT3 in human A-375 cell nuclear extract measured after overnight incubation by electrophoretic mobility shift assay. The settings on record: dose 10-25 µM. A digest of the protocol:
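A375 cells were treated overnight with inhibitor doses or DMSO in full RPMI. Nuclear extracts were prepared by low-salt lysis followed by high-salt extraction, with protease and phosphatase inhibitors. EMSA used 5 µg extract per reaction with IRDye 700 STAT3 consensus oligo; competitor and mutant oligos served as controls, and a STAT3-immunoprecipitated extract was included.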
For orientation: Mobility shift assays separate free from complexed probe on a gel.

Test [11] relates to A-375. In words: Cell cycle arrest in human A-375 cells assessed as increase in accumulation at G1-phase measured after 24 hrs by […]. It is filed as functional, cell-based. Conditions: dose 10-25 µM.
Test [12] is described as follows: Drug metabolism in pH 7.4 phosphate buffer assessed as nitric oxide release at 100 uM measured after 48 hrs by Griess reagent based colorimetric method. A digest of the protocol: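 Compound at 100 µM was held at room temperature in pH 7.4 phosphate buffer with 5 mM DTT and 2% DMSO for 2 or 48 h. Griess reagent was added, and after 30 min absorbance was read at 548 nm. NO release (mol NO/mol compound) was derived from a sodium nitrite calibration curve.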

For test [13], the target named is T1, Signal transducer and activator of transcription 3. The experiment in a line: Inhibition of STAT3 phosphorylation at Y705 residue in human SB-590885-sensitive MEL1617 cells at 10 to 25 uM measured after 12 hrs by Western blot analysis. It is filed as cell-based. Conditions: dose 10-25 µM. A digest of the protocol:
as §1

Test [14] concerns A-375. In words: Cell cycle arrest in human A-375 cells assessed as accumulation at G1-phase at 10 uM measured after 24 hrs by […] (reference value: 55.5 to 56.2%). It is filed as functional.
Test [15] relates to A-375. In words: Cell cycle arrest in human A-375 cells assessed as accumulation at S-phase at 10 uM measured after 24 hrs by […] (reference value: 33.6 to 33.7%). Type of test: functional.
The test system of test [16] is A-375. In words: Cytotoxicity against human A-375 cells assessed as inhibition of cell proliferation measured after 48 hrs by MTS assay. It is filed as functional, cell-based. Conditions: A-375, 48 h. A digest of the protocol:
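Cells were exposed to a dose range of inhibitor for 48 h, and viability was read by MTS assay in triplicate. GI50 was taken as the concentration giving 50% growth inhibition, averaged from three independent experiments. A375 was cultured in RPMI-1640 with Glutamax. A549 and NCI-H157 were kept in RPMI-1640, and MIA PaCa-2 and U87-MG in DMEM.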

The nature of test [17]: Antiproliferative activity against human SB-590885-resistant 451Lu cells assessed as reduction in cell viability measured after 48 hrs by MTS assay. Type of test: functional. Conditions: Homo sapiens, 451Lu, 48 h; read-out: IC50. A digest of the protocol: as §2
The subject of test [18] is MOLT-4. The experiment in a line: Anticancer activity against human MOLT-4 cells assessed as cell growth inhibition at 10 uM measured after 48 hrs by SRB assay relative to control. It is filed as functional. Conditions: read-out: GI. A digest of the protocol: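 NCI 60-cell-line screen. Cells in RPMI with 5% FBS were plated at 5,000–40,000 cells/well by doubling time and preincubated 24 h at 37 °C. Compound was added at a single 10 µM for 48 h, then cells were fixed with cold TCA (10% final) and stained with 0.4% SRB. Absorbance at 515 nm gave percent growth versus untreated control and time-zero cells.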

Test [19] concerns the target Signal transducer and activator of transcription 6 (Homo sapiens) (UniProt P42226). In words: Inhibition of STAT6 phosphorylation at Y641 residues in human A-375 cells at 50 uM after 20 hrs by Western blotting analysis. It is filed as cell-based. A digest of the protocol:
as §3

Test [20] deals with T1, Signal transducer and activator of transcription 3. In words: Inhibition of STAT3 phosphorylation at S727 residue in human SB-590885-sensitive MEL1617 cells at 10 to 25 uM measured after 12 hrs by Western blot analysis. Type of test: cell-based. The settings on record: dose 10-25 µM. In a few lines: as §1
The test system of test [21] is A-375. The experiment in a line: Down regulation of cyclin D1 expression in human A-375 cells measured after 24 hrs by Western blot analysis. Type of test: functional, cell-based. The settings on record: dose 5-50 µM. A digest of the protocol: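 A375 cells were treated for one night with a dose range of inhibitor, lysed, and Cyclin D1 was detected by western blot.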

T1 sequence (P40763 whole entry): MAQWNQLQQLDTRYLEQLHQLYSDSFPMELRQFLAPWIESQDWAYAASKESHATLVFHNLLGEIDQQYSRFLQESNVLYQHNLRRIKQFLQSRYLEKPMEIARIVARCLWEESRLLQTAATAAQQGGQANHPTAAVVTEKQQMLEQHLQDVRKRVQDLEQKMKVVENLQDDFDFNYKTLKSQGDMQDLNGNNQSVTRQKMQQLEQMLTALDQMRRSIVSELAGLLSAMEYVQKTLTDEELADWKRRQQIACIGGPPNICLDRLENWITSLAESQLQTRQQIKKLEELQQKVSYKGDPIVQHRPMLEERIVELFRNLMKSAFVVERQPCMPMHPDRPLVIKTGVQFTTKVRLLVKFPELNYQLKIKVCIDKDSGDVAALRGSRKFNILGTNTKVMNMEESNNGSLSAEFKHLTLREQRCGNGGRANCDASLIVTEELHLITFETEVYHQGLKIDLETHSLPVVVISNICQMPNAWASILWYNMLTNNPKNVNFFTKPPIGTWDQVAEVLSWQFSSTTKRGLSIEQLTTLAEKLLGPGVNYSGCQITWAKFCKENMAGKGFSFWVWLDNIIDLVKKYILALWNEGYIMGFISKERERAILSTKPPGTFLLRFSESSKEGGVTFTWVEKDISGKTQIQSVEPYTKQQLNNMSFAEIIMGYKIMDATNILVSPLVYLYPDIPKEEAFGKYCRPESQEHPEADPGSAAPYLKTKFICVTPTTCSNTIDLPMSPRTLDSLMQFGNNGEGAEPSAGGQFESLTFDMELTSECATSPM
Signal transducer and activator of transcription 6 (Homo sapiens), sequence (P42226 whole entry): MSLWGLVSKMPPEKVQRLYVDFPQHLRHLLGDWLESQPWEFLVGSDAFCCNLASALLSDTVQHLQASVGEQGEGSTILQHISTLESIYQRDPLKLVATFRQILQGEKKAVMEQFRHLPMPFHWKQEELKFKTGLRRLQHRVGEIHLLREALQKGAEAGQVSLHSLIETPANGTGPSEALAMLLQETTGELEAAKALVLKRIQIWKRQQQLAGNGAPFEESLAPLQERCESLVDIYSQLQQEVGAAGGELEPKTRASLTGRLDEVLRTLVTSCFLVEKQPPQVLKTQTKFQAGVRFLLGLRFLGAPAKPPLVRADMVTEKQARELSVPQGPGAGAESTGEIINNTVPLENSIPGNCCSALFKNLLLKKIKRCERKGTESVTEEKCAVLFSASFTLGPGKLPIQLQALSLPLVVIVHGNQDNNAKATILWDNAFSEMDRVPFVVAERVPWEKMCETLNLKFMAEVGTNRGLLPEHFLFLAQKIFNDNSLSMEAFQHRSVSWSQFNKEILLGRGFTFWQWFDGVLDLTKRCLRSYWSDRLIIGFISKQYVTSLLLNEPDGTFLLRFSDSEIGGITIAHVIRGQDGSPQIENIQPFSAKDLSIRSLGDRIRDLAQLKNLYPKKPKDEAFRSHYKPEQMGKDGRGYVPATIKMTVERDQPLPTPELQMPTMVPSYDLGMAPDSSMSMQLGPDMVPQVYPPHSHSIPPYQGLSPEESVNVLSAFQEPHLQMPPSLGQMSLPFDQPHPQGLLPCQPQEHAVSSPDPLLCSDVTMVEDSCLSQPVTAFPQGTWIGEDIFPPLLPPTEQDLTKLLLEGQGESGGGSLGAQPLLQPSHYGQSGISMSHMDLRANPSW

For `C=CCn1c(SCC(=O)Nc2ccc(/C(C)=N\O)cc2)nnc1-c1cc(-c2ccccc2)nc2ccccc12`, the inhibition entry in test [1], in test [3], in [6] and in test [10] was “Dose-dependent effect” in each case. Further, the inhibition entry in test [2], in [13] and in test [20] was “Active” each time. Moreover, the IC50 is 1.77 µM in [4], 9.9 µM in test [9], 7.7 µM in test [16] and 7.8 µM in test [17]. Moreover, the inhibition result in [5], in [7] and in [19] was “inactive” in each case. The Activity in test [8] is 12.3%; in test [11] it was “Dose-dependent effect”; in [14] it was 63%; in test [15], 18.8%; in [21], “Dose-dependent effect”. Moreover, in [12], the Drug metabolism is 30%. Moreover, the inhibition of growth at 10 µM in test [18] came to 76%.
For `C=CCn1c(SCC(=O)Nc2ccc(/C(C)=N\O)cc2)nnc1-c1cc(-c2ccc(Cl)cc2)nc2ccccc12`, the inhibition result in [1], in test [3], in test [6] and in test [10] was “Dose-dependent effect” each time. Besides, the inhibition result in test [2], in [13] and in test [20] was “Active” in each case. In addition, the IC50 in test [4] is 11.3 µM; in test [9], 15.6 µM; in test [16], 1.9 µM; in test [17], 47 µM. In addition, the inhibition result in [5], in test [7] and in [19] was “inactive” in each case. For the same compound, the Activity in [8] was 21.4%; in test [11], “Dose-dependent effect”; in test [14] it was 56.7%; in [15], 24.9%; in test [21] it was “Dose-dependent effect”. The Drug metabolism in test [12] was 30%. Besides, the inhibition of growth at 10 µM in test [18] came out at 100%.
